Bioassay records from PubChem BioAssay.
Only some compounds are listed: those with a hit (about 4.1% of all), similar ones and a draw of the others.
KCNQ1 act – human KCNQ1 channel potentiation or activation | P51787 | CHO-K1 KCNQ1, thallium flux FluxOR fluorescence; stronger effect = higher value | B-score at 10 µM | hit rate 0.35% among 310,000;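 active means fluorescence ratio B-score, a plate-corrected score, at least three library SD, with initial intensity B-score within 5 SD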
Target sequence (P51787 whole entry, looked up): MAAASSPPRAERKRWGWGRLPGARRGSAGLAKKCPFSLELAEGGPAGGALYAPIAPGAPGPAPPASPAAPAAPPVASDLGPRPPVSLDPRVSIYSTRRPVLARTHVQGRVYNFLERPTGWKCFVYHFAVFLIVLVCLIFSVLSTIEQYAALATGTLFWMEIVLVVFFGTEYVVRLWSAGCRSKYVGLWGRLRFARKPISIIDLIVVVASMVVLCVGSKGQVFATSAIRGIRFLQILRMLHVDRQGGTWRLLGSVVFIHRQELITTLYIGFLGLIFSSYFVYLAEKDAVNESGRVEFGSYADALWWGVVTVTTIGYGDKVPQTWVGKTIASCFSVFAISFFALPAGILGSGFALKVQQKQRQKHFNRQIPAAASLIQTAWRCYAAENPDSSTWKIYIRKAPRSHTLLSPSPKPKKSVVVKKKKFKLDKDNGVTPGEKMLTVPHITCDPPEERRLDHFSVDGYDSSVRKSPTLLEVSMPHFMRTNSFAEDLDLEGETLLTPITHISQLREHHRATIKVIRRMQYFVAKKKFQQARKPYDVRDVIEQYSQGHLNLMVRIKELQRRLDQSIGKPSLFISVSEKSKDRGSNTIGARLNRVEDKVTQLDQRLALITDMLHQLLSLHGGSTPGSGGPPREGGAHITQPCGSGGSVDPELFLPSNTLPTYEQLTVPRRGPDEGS
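Test system: CHO-K1 cells stably expressing KCNQ1 / Medium: assay buffer / Also added: depolarizing K+/Tl+ stimulus, K2SO4 and Tl2SO4 each 12.5 mM in 5x stock / Incubation: 90 min dye loading and 20 min compound exposure, both at room temperature / Signal: thallium influx via FluxOR fluorescence, kinetic imaging / Evaluation: B score of baseline-normalized fluorescence ratio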
KCC2 mod – KCC2 (human) Cl- transport modulation; B-score of Tl+ flux slope (higher = more flux/activation; lower = inhibition) at 10 µM; Q9H2X9; KCC2 cells, thallium flux FluoZin-2 fluorescence; hit rate 2.2% among 190,000;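 active means thallium flux slope and its plate-corrected score both differing from the plate sample mean at a set confidence after two filtering rounds, in either direction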;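 further: slope of fluorescence scaled to starting intensity during 10 to 20 s after thallium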
KCNQ1 inh – human KCNQ1 channel inhibition; B-score at 10 µM; hit rate 1.3% among 310,000; CHO-K1 KCNQ1, FluxOR thallium flux fluorescence; stronger effect = higher value; P51787; AID 2642;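 active means compounds whose thallium flux B-score, printed positive for inhibition, exceeds three library SD while starting fluorescence stays within three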;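 further: channel opened by potassium depolarization with thallium stimulus after 20 min compound exposure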
hERG rescue – hERG (human) protection from proarrhythmic block. Q12809. CHO-hERG, FluxOR thallium flux, dofetilide IC70 present. activation (rescue from dofetilide block), less the hit threshold, % at 10 µM. hit rate 0.51% among 310,000. AID 1511;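 active means activation above the mean of controls blocked by dofetilide plus 5 SD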;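 further: thallium influx through hERG after potassium depolarization seen as dye fluorescence rise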
KCNK9 inh – human KCNK9 channel inhibition. hit rate 1.2% among 310,000. B-score at 10 µM. HEK293 KCNK9, FluxOR thallium flux fluorescence; stronger effect = lower value;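 active means ratio B-score over 3 SD below the library mean, with starting fluorescence within 5 SD of its mean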;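 further: negative B-score means less thallium flux so channel inhibition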
KCNK3 block – human KCNK3 channel inhibition, primary screen. O14649. CHO-KCNK3 thallium flux, FluxOR fluorescence; stronger effect = lower value. B-score at 10 µM. hit rate 0.84% among 340,000. AID 602410;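 active means B-score under library mean minus 4 SD, starting fluorescence ratio at most library mean plus 5 SD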;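 further: more negative B-score means stronger inhibition of thallium flux through KCNK3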
KCNK3 confirm – confirmation of human KCNK3 two-pore domain potassium channel inhibitors; hit rate 99% among 2,400; AID 651638; shares compounds with KCNK3 block; ratio percent of control, % at 10 µM; CHO-KCNK3 thallium flux, FluxOR fluorescence; 0% buffer, 100% carvedilol maximal block;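 active means ratio percent of control, averaged over triplicates, above buffer control mean plus 5 SD, cut at about 64% in these data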;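 further: ratio is the fluorescence rise from min to max over baseline after thallium stimulus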
KCNK3 uninduced – KCNK3 inhibitor counter-screen hit in non-induced cells; shares compounds with KCNK3 block; non-induced KCNK3 parental cells, FluxOR thallium flux; stronger effect = lower value; thallium flux ratio (lower = more inhibition) at 10 µM; hit rate 40% among 2,400;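 active means thallium flux ratio, averaged over three wells, more than 5 SD below the buffer control mean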;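 further: host cells are CHO cells without KCNK3 induction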
Of the large screens only hits and unclear results are named; the others gave an inactive call (follow-up assays come after a bar, where shown).

O=C(CCC1CCCCC1)Nc1cccc(C(=O)Nc2ccc(C(=O)O)cc2)c1	none (no result: KCC2 mod)
CCN(CC)S(=O)(=O)c1ccc(-c2cc(C(=O)OC)sc2C(F)(F)F)cc1	KCNK3 block -9.7 | KCNK3 confirm 109 | KCNK3 uninduced inactive
CN(C)S(=O)(=O)c1ccc(Cl)c(C(=O)Nc2ccccc2[N+](=O)[O-])c1	none
CCN=C(NCC)SC1CC(=O)N(c2ccccc2)C1=O (stereo not drawn)	none
O=C(c1cc(-c2cccc(O)c2)on1)N1CCCCCC1	KCNK3 block -10.8 (no result: KCC2 mod) | KCNK3 confirm 68.0 | KCNK3 uninduced inactive
C/C(=N\Nc1ccc([N+](=O)[O-])cc1[N+](=O)[O-])C(C)C(C)C (stereo not drawn)	KCNQ1 inh 8, KCNK3 block -9.2 (no result: KCC2 mod) | KCNK3 confirm 93 | KCNK3 uninduced 0.14
CC1CCN(C(=O)CN(c2ccc3c(c2)OCO3)S(C)(=O)=O)CC1	none
CCc1cccc(OCC(=O)Nc2ccccc2N2CCCC2)c1	KCNK3 block -9.1 (no result: KCC2 mod) | KCNK3 confirm 120 | KCNK3 uninduced 0.16
CCc1ccc(-c2cc(C)no2)cc1S(=O)(=O)NCc1ccccc1OC	KCNK3 block -11 (no result: KCC2 mod) | KCNK3 confirm 98 | KCNK3 uninduced inactive
CCc1ccc(-c2cc(C)no2)cc1S(=O)(=O)N1CCN(c2ccccc2OC)CC1	KCNK3 block -9.6 (no result: KCC2 mod) | KCNK3 confirm 83 | KCNK3 uninduced 0.15
COc1ccc(-c2ccc(C3C(C#N)=C(N)Oc4n[nH]c(C)c43)o2)cc1 (stereo not drawn)	KCNK3 block -11 | KCNK3 confirm 89 | KCNK3 uninduced inactive
CC1CC(C)CN(S(=O)(=O)N2CCCC(C(=O)NC3CCCCC3)C2)C1 (stereo not drawn)	none (no result: KCC2 mod)
CC(CS(=O)(=O)c1ccccc1[N+](=O)[O-])N1CCOCC1 (stereo not drawn)	KCNK3 block -9.1 | KCNK3 confirm 84 | KCNK3 uninduced inactive
O=C(CCc1cccc(Cl)c1)NC1CCCN(Cc2ccccc2F)C1 (stereo not drawn)	none (no result: KCC2 mod)
CC/C(=N\NC(=O)Cc1ccc(Br)cc1)c1cccs1	none (no result: KCC2 mod)
Cc1ccccc1OCC(=O)NC(=S)Nc1ccc(Br)c(C)n1	none (no result: KCC2 mod)
COCCN(C(=S)Nc1cc(C)cc(C)c1)C(C)c1ccco1 (stereo not drawn)	KCNK3 block -9 | KCNK3 confirm 85 | KCNK3 uninduced inactive
O=C(NC12CC3CC(CC(C3)C1)C2)N1CCN(c2nc(-c3ccccc3)cs2)CC1	KCNK9 inh -6.7 | KCNK3 confirm 104 | KCNK3 uninduced inactive
CC(NC(=O)NC1CCCCC1)C(c1cccs1)N1CCN(Cc2ccccc2)CC1 (stereo not drawn)	none (no result: KCC2 mod)
Cc1ccc(Cl)c(OCC(=O)Nc2ccccc2N2CCCCC2)c1	KCNK3 block -10 (no result: KCC2 mod) | KCNK3 confirm 123 | KCNK3 uninduced 0.15
O=C(Nc1ccc(CN2CCOCC2)cc1)c1ccc(-c2ccc(Cl)cc2Cl)o1	KCNK3 block -9.7 | KCNK3 confirm 103 | KCNK3 uninduced inactive
COc1ccc(NC(=S)N2CCC(C(=O)c3ccc(C)cc3)CC2)c(OC)c1	none
CCN(CC)C(=O)C(Oc1ccc(S(=O)(=O)N2CCCC2)cc1[N+](=O)[O-])c1ccccc1 (stereo not drawn)	KCNK9 inh -7.14, KCNK3 block -11.3 (no result: KCC2 mod) | KCNK3 confirm 98.0 | KCNK3 uninduced inactive
Cc1ccc2nc(C3CCCN3Cc3nc(CCC(C)C)no3)[nH]c2c1 (stereo not drawn)	none
COc1ccccc1C(=O)NCC(=O)Nc1ccc2c(c1)CCC2	none (no result: KCNQ1 act, KCC2 mod, KCNQ1 inh, hERG rescue, KCNK9 inh)
CC(C)(C)OCC1CO1 (stereo not drawn)	none (no result: KCNQ1 act, KCC2 mod, KCNQ1 inh, hERG rescue, KCNK9 inh)
O=c1nc(-c2ccccc2)c(-c2ccccc2)n[nH]1	none (no result: KCC2 mod)
CCOc1ccc(-c2cccc(NC(=O)c3ccc(Br)o3)c2)nn1	KCNK3 block -11.7 (no result: KCC2 mod) | KCNK3 confirm 98.0 | KCNK3 uninduced inactive
O=C(CCNC(=O)c1ccc([N+](=O)[O-])cc1)NCCCN1CCCC1=O	none (no result: KCC2 mod)
